Experimental data published in ChEMBL document CHEMBL1143565, “Pyrido[2,3-d]pyrimidin-7-ones as specific inhibitors of cyclin-dependent kinase 4” (J Med Chem, 2005).

How the values were obtained:
[1] = target: Cyclin-dependent kinase 4/cyclin D (Homo sapiens, UniProt P11802); assay: (§1) Inhibition of [32P]ATP binding to Cyclin dependant kinase 4-cyclin D; format: protein-complex assay
Outline: (§2)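 Human recombinant Cdk–cyclin holoenzymes expressed in insect cells via baculovirus. Each reaction held 20 ng enzyme, 1 µg GST-retinoblastoma substrate and inhibitor dilutions in 20 mM Tris pH 7.4, 50 mM NaCl, 1 mM DTT, 10 mM MgCl2. Started with [32P]ATP (0.25 µCi), at 25 µM for Cdk4 or 12 µM for Cdk2/E, Cdk2/A and Cdc2/B. Ran 15 min at 25 °C. Stopped with TCA and precipitated ≥1 h at 4 °C.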

[2] = target: Cyclin-dependent kinase 1/cyclin B (Homo sapiens, UniProt P06493); assay: Inhibition of [32P]ATP binding to Cyclin dependent kinase 1-cyclin B; format: protein-complex assay; outline: as §2
[3] = target: Cyclin-dependent kinase 2/cyclin A (Homo sapiens, UniProt P24941); assay: (§3) Inhibition of [32P]ATP binding to Cyclin dependent kinase 2-cyclin A; format: protein-complex assay
Outline: (§4)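 Human recombinant Cdk–cyclin holoenzymes expressed in insect cells via baculovirus. Each reaction held 20 ng enzyme, 1 µg GST-retinoblastoma substrate and inhibitor dilutions in 20 mM Tris pH 7.4, 50 mM NaCl, 1 mM DTT, 10 mM MgCl2. Stopped with TCA and precipitated ≥1 h at 4 °C.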

[4] = target: Cyclin-dependent kinase 2/cyclin E (Homo sapiens, UniProt P24941); assay: Inhibition of [32P]ATP binding to Cyclin dependent kinase 2-cyclin E; format: protein-complex assay; outline: as §4
[5] = target: Cyclin-dependent kinase 4/cyclin D (Homo sapiens, UniProt P11802+P24385+P30281+P30279); assay: as §1; format: protein-complex assay; outline: as §2
Cyclin-dependent kinase 4/cyclin D (Homo sapiens, UniProt P11802+P24385+P30281+P30279), sequence (P11802 whole entry): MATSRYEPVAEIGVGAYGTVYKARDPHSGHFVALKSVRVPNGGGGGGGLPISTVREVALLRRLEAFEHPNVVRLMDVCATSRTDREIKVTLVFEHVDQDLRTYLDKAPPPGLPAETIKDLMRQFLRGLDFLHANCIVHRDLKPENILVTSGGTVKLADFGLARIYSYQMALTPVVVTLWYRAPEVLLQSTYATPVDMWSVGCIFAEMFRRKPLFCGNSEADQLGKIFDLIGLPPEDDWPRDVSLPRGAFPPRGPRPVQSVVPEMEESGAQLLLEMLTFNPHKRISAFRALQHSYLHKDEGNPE
Cyclin-dependent kinase 4/cyclin D (Homo sapiens, UniProt P11802+P24385+P30281+P30279), sequence (P24385 whole entry): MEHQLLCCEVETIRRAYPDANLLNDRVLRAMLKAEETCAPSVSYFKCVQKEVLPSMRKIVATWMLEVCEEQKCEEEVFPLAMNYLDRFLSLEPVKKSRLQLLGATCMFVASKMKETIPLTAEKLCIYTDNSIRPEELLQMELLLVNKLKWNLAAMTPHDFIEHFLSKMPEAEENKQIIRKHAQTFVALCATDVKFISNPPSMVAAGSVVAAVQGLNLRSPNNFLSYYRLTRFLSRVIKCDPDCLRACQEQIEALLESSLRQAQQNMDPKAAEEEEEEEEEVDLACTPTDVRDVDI
Cyclin-dependent kinase 4/cyclin D (Homo sapiens, UniProt P11802+P24385+P30281+P30279), sequence (P30281 whole entry): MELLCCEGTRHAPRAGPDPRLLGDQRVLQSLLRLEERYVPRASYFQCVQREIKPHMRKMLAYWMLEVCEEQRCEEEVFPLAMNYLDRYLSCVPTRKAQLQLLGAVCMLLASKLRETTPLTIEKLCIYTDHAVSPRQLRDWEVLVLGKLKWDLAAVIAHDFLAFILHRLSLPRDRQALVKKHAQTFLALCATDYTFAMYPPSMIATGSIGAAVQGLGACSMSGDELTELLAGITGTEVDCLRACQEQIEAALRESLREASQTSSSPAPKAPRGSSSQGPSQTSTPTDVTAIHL
Cyclin-dependent kinase 4/cyclin D (Homo sapiens, UniProt P11802+P24385+P30281+P30279), sequence (P30279 whole entry): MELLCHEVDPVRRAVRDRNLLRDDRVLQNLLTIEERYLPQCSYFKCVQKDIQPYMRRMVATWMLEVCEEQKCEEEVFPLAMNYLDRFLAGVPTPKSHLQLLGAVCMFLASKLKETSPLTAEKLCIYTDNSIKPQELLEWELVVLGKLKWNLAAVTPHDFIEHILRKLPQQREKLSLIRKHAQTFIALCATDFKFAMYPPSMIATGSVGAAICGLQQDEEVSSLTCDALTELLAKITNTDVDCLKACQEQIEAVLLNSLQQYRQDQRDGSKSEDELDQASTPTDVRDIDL

[6] = target: Cyclin-dependent kinase 2/cyclin A (Homo sapiens, UniProt P24941+P20248+P78396); assay: as §3; format: protein-complex assay; outline: as §4
[7] = target: MAP kinase-activated protein kinase 2 (Homo sapiens, UniProt P49137); assay: Inhibition of MAP kinase-activated protein kinase 2
MAP kinase-activated protein kinase 2, sequence (P49137 whole entry): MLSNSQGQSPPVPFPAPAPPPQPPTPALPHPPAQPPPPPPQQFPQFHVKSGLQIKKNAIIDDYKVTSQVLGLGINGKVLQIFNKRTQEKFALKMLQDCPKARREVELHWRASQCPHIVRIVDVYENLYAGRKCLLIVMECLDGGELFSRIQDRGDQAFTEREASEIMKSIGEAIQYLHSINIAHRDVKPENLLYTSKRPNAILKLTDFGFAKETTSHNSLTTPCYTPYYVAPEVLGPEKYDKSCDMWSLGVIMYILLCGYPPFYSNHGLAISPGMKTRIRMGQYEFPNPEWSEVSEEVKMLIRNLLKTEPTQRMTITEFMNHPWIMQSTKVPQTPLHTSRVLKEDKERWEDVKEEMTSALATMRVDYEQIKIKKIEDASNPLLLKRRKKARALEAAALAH

Protein kinase C (PKC) = assay: Inhibition of Protein Kinase C; format: protein assay, Homo sapiens
[8] = target: Mitogen-activated protein kinase 14 (Homo sapiens, UniProt Q16539); assay: Inhibition of Stress activated protein kinase 2a
Mitogen-activated protein kinase 14, sequence (Q16539 whole entry): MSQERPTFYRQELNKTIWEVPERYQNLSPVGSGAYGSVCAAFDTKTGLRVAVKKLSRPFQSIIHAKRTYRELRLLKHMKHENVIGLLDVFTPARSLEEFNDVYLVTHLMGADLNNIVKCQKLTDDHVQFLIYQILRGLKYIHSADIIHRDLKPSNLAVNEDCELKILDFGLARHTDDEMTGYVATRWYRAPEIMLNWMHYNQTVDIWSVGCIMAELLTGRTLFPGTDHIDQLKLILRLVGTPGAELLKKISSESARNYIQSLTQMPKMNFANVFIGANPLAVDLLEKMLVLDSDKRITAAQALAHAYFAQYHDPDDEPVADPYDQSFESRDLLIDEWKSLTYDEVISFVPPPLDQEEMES

[9] = target: Mitogen-activated protein kinase 1 (Homo sapiens, UniProt P28482); assay: Inhibition of Mitogen activated protein kinase (MAPK2/erk2)
Mitogen-activated protein kinase 1, sequence (P28482 whole entry): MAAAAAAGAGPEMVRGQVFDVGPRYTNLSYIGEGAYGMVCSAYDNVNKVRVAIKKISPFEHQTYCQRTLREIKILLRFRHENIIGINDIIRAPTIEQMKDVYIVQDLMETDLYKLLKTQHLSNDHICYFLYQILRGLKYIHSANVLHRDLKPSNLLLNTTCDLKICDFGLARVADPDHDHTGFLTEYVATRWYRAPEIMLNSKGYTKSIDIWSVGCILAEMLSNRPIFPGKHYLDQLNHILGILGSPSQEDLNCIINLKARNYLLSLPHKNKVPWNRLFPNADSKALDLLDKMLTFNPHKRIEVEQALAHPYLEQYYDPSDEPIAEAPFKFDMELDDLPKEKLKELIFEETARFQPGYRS

[10] = target: c-Jun N-terminal kinase, JNK (Homo sapiens, UniProt P45983+P53779+P45984); assay: Inhibition of c-Jun N-terminal kinase; format: protein assay
[11] = target: T1, MAP kinase-activated protein kinase 5 (Homo sapiens, UniProt Q8IW41); assay: Inhibition of p38-regulated/activated kinase (PRAK)
T1 sequence (Q8IW41 whole entry): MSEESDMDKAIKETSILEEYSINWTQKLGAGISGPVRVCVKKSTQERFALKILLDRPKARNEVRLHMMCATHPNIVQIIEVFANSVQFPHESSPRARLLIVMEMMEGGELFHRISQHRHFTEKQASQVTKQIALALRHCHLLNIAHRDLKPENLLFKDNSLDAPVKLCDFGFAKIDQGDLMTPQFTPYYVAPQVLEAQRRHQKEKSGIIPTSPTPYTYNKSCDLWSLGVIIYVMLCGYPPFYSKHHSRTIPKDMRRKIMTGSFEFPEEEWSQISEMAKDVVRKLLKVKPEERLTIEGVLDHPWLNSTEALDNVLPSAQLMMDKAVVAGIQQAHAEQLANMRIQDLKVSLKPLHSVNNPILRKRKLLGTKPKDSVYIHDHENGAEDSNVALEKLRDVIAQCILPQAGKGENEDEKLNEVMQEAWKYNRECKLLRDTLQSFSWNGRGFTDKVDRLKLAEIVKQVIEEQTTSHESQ

[12] = target: Glycogen synthase kinase-3 beta (Homo sapiens, UniProt P49841); assay: Inhibition of Glycogen synthase kinase 3 beta
Glycogen synthase kinase-3 beta, sequence (P49841 whole entry): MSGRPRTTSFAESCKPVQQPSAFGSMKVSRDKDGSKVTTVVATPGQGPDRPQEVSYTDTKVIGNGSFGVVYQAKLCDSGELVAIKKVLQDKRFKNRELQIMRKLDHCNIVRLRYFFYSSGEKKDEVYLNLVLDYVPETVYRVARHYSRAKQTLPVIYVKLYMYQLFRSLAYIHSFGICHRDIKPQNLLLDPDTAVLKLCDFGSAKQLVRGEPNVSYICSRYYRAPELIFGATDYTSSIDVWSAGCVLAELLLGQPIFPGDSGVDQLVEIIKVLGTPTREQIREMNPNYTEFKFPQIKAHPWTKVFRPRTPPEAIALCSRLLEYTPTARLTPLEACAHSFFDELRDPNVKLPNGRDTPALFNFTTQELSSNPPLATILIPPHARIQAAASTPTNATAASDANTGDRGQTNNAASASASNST

[13] = Inhibition of Mitogen activated protein kinase kinase 1
[14] = target: Ribosomal protein S6 kinase alpha-5 (Homo sapiens, UniProt O75582); assay: Inhibition of mitogen and stress-activated protein kinase-1(MSK-1 kinase)
Ribosomal protein S6 kinase alpha-5, sequence (O75582 whole entry): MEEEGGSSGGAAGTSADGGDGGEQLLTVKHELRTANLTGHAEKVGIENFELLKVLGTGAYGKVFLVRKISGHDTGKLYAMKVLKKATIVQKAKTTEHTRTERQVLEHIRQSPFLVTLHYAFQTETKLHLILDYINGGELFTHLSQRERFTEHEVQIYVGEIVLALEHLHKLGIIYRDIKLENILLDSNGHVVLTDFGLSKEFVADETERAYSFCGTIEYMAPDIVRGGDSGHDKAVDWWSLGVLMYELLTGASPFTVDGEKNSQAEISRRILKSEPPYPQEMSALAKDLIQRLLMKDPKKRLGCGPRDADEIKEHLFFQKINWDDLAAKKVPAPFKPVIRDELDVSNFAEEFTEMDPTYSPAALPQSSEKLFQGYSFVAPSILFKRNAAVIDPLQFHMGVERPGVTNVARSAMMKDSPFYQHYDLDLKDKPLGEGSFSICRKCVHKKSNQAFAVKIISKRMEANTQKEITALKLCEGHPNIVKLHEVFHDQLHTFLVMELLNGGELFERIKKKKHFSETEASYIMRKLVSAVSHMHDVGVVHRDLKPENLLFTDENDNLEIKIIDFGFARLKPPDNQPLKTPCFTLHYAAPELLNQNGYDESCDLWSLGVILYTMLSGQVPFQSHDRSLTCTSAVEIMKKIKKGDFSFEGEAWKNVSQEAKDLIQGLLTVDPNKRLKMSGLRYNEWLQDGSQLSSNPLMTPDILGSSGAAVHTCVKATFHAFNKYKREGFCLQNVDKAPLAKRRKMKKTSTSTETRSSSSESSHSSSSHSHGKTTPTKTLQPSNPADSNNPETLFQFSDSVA

[15] = target: Ribosomal protein S6 kinase (P70S6K) (Homo sapiens, UniProt P23443+Q9UBS0); assay: Inhibition of Ribosomal protein S6 kinase (p70S6K1); format: protein-complex assay
Ribosomal protein S6 kinase (P70S6K), sequence (Q9UBS0 whole entry): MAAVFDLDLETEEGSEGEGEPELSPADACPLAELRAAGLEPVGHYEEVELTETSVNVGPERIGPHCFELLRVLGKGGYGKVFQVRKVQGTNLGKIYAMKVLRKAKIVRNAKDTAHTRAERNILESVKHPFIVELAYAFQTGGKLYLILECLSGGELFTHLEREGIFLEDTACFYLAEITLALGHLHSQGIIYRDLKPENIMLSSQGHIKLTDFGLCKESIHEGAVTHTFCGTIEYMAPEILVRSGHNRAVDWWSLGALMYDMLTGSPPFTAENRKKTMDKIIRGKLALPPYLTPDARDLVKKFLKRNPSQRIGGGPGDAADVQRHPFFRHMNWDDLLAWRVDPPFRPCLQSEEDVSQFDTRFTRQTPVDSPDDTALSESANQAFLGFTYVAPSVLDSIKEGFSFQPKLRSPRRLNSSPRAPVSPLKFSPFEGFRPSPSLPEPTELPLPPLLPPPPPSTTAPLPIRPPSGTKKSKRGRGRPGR
Ribosomal protein S6 kinase (P70S6K), sequence (P23443 whole entry): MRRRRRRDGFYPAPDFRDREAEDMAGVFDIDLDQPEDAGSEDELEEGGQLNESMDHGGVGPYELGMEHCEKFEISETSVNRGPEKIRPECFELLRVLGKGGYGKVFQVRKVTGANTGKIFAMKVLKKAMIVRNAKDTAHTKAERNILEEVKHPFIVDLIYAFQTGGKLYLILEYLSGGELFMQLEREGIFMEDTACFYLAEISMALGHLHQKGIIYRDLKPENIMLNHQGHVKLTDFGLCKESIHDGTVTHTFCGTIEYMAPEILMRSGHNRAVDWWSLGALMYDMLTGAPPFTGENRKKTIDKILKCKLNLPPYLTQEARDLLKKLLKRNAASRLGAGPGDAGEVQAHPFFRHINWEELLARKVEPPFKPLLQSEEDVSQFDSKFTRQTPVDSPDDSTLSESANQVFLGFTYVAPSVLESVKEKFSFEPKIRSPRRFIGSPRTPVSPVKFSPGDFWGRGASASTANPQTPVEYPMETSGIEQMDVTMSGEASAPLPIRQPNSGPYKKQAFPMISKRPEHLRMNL

[16] = target: Fibroblast growth factor receptor (Homo sapiens, UniProt P22607+P11362+P22455+P21802); assay: Inhibition of Fibroblast growth factor receptor; format: protein assay
[17] = target: Serine/threonine-protein kinase AKT (Homo sapiens, UniProt P31751+Q9Y243+P31749); assay: Inhibition of Protein kinase B; format: protein assay
[18] = Inhibition of Protein Kinase A; design: species or system Homo sapiens
[19] = Inhibition of 3-phosphoinisitide-dependent protein kinase-1
[20] = Inhibition of Tyrosine-protein kinase CSK
[21] = Inhibition of Phosphorylase kinase
MDA-MB-435 = assay: In vitro inhibitory concentration is measured by the incorporation of [14C]thymidine in human breast carcinoma MDA-MB-435 cell line; format: functional, cell-based
[22] = target: Mitogen-activated protein kinase 11 (Homo sapiens, UniProt Q15759); assay: Inhibition of Stress activated protein kinase 2b
Mitogen-activated protein kinase 11, sequence (Q15759 whole entry): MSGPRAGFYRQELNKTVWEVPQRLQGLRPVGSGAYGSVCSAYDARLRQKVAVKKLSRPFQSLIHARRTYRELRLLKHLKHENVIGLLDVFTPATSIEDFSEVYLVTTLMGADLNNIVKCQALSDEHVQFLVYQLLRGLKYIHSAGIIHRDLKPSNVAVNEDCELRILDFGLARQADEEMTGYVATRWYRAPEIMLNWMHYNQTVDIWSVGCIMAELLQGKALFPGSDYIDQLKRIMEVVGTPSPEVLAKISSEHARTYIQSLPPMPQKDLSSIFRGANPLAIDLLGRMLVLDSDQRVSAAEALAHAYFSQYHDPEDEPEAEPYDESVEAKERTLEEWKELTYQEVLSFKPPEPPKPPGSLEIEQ

| IC50 [1] | IC50 [2] | IC50 [3] | IC50 [4] | Structure (SMILES) | further results |
| --- | --- | --- | --- | --- | --- |
| 103 nM | > 5000 nM | > 5000 nM | > 5000 nM | CC(=O)N1CCN(c2ccc(Nc3ncc4c(C)cc(=O)n(C5CCCC5)c4n3)cc2)CC1 |  |
| 35 nM | > 5000 nM | > 5000 nM | > 5000 nM | Cc1cc(=O)n(C2CCCC2)c2nc(Nc3ccc(N4CCN(CCO)CC4)cc3)ncc12 |  |
| 260 nM | > 5000 nM |  |  | Cc1cc(=O)n(C2CCCC2)c2nc(Nc3ccc(N4CCC(O)C4)cc3)ncc12 (stereo not drawn) |  |
| 64 nM | > 5000 nM |  |  | Cc1cc(=O)n(C2CCCC2)c2nc(Nc3ccc(N4CCC(N)C4)cc3)ncc12 (stereo not drawn) |  |
| 65 nM | > 5000 nM | > 5000 nM | > 5000 nM | Cc1cc(=O)n(C2CCCC2)c2nc(Nc3ccc(N4CCNC(C)(C)C4)cc3)ncc12 |  |
| 114 nM | > 5000 nM | > 5000 nM | > 5000 nM | Cc1cc(=O)n(C2CCCC2)c2nc(Nc3ccc(N4CCC(CCCO)CC4)cc3)ncc12 |  |
| 14 nM | > 5000 nM |  |  | Cc1cc(=O)n(C2CCCC2)c2nc(Nc3ccc(N4CCNCC4)cc3)ncc12 |  |
| 116 nM | 1120 nM | > 5000 nM | > 5000 nM | Cc1cc(=O)n(C2CCCC2)c2nc(Nc3ccc(N4CCOCC4)cc3)ncc12 |  |
| 180 nM |  | > 5000 nM |  | Cc1cc(=O)n(C2CCCC2)c2nc(Nc3ccc(N4CCCCC4)cc3)ncc12 |  |
| 425 nM |  | > 5000 nM | > 5000 nM | Cc1cc(=O)n(C2CCCC2)c2nc(Nc3ccc(N4CCN(C(=O)OC(C)(C)C)CC4)cc3)ncc12 |  |
| 18 nM | > 5000 nM | > 5000 nM | > 5000 nM | Cc1cc(=O)n(C2CCCC2)c2nc(Nc3ccc(N4CCN(C)CC4)cc3)ncc12 |  |
| 161 nM | > 5000 nM | > 5000 nM | > 5000 nM | Cc1cc(=O)n(C2CCCC2)c2nc(Nc3ccc(N4CCN(C=O)CC4)cc3)ncc12 |  |
| 52 nM | > 5000 nM | > 5000 nM | > 5000 nM | Cc1cc(=O)n(C2CCCC2)c2nc(Nc3ccc(N4CCCNCC4)cc3)ncc12 |  |

The remaining lines, values behind:

| Structure (SMILES) | IC50 [1] | IC50 [2] | IC50 [3] | IC50 [4] | further results |
| --- | --- | --- | --- | --- | --- |
| CCc1cc(=O)n(C2CCCC2)c2nc(Nc3ccc(N4CCNCC4)cc3)ncc12 | 655 nM | > 5000 nM | > 5000 nM | > 5000 nM |  |
| COC(=O)c1c(C)c2cnc(Nc3ccc(N4CCNCC4)cc3)nc2n(C2CCCC2)c1=O | 4 nM | > 5000 nM | 2820 nM | > 5000 nM |  |
| Cc1c(F)c(=O)n(C2CCCC2)c2nc(Nc3ccc(N4CCNCC4)cc3)ncc12 | 30 nM | > 5000 nM | > 5000 nM | > 5000 nM |  |
| Cc1c(Cl)c(=O)n(C2CCCC2)c2nc(Nc3ccc(N4CCNCC4)cc3)ncc12 | 16 nM | > 5000 nM | 1620 nM | 1500 nM |  |
| O=c1ccc2cnc(Nc3ccc(N4CCNCC4)cc3)nc2n1C1CCCC1 |  |  |  | 80 nM |  |
| Cc1c(I)c(=O)n(C2CCCC2)c2nc(Nc3ccc(N4CCNCC4)cc3)ncc12 | 5 nM | 1870 nM | 443 nM | 365 nM |  |
| CCc1c(C)c2cnc(Nc3ccc(N4CCNCC4)cc3)nc2n(C2CCCC2)c1=O | 25 nM | 4120 nM | 1540 nM | 1650 nM |  |
| O=c1cc(C(F)(F)F)c2cnc(Nc3ccc(N4CCNCC4)cc3)nc2n1C1CCCC1 | 2650 nM | > 5000 nM | > 5000 nM | > 5000 nM |  |
| CN1CCN(c2ccc(Nc3ncc4ccc(=O)n(C5CCCC5)c4n3)cc2)CC1 | 7 nM |  | 14 nM | 39 nM |  |
| Cc1c(C)c2cnc(Nc3ccc(N4CCNCC4)cc3)nc2n(C2CCCC2)c1=O | 165 nM | > 5000 nM |  | > 5000 nM |  |
| CCOC(=O)c1c(C)c2cnc(Nc3ccc(N4CCNCC4)cc3)nc2n(C2CCCC2)c1=O |  | > 5000 nM | > 5000 nM | > 5000 nM | IC50 [5]: 6 nM |
| O=c1ccc2cnc(Nc3ccc(N4CCOCC4)cc3)nc2n1C1CCCC1 | 10 nM | 275 nM | 28 nM | 85 nM |  |
| Cc1cc(=O)n(C(C)C)c2nc(Nc3ccc(N4CCNCC4)cc3)ncc12 | 265 nM | > 5000 nM | > 5000 nM | > 5000 nM |  |
| Cc1cc(=O)n(CCC(C)C)c2nc(Nc3ccc(N4CCNCC4)cc3)ncc12 | 1080 nM | > 5000 nM | > 5000 nM | > 5000 nM |  |
| Cc1cc(=O)n(C2CCCC2)c2nc(Nc3ccc(N4C[C@@H](C)N[C@@H](C)C4)cc3)ncc12 | 240 nM | > 5000 nM |  | > 5000 nM |  |
| Cc1cc(=O)n(C2CCCC2)c2nc(Nc3ccc(N4CCNCC4)c(Cl)c3)ncc12 | 28 nM | > 5000 nM | > 5000 nM | > 5000 nM |  |
| O=c1ccc2cnc(Nc3ccc(N4CCC(CCCO)CC4)cc3)nc2n1C1CCCC1 |  | > 5000 nM |  | 4550 nM |  |
| Cc1c(C(=O)O)c(=O)n(C2CCCC2)c2nc(Nc3ccc(N4CCNCC4)cc3)ncc12 | 32 nM | > 5000 nM | > 5000 nM | > 5000 nM |  |
| O=c1ccc2cnc(Nc3ccc(N4CCCCC4)cc3)nc2n1C1CCCC1 | 10 nM | 570 nM | 660 nM | 246 nM |  |
| Cc1c(Br)c(=O)n(C2CCCC2)c2nc(Nc3ccc(N4CCNCC4)cc3)ncc12 |  | 2610 nM |  | 950 nM | IC50 [6]: 439 nM |
| CC(=O)c1c(C)c2cnc(Nc3ccc(N4CCNCC4)cc3)nc2n(C2CCCC2)c1=O |  |  |  |  | IC50 [7]: > 10000 nM; IC50 (Protein kinase C (PKC)): > 10000 nM; IC50 [5]: 2 nM; IC50 [8]: > 10000 nM; IC50 [9]: > 10000 nM; IC50 [10]: > 10000 nM; IC50 [11]: > 10000 nM; IC50 [12]: > 10000 nM; IC50 [13]: > 10000 nM; IC50 [14]: > 10000 nM; IC50 [15]: > 10000 nM; IC50 [16]: 1860 nM; IC50 [17]: > 10000 nM; IC50 [18]: > 10000 nM; IC50 [19]: > 10000 nM; IC50 [20]: > 10000 nM; IC50 [21]: > 10000 nM; IC50 (MDA-MB-435): 32 nM; IC50 [22]: > 10000 nM |
